Data set [1] concerns MCF7. The data set is described as follows: Antiproliferative activity against human MCF7 cells assessed as inhibition of cell viability at 20 uM measured after 48 hrs by MTT assay relative to control. It counts as functional.
The test system of data set [2] is MCF7. Put plainly: Antiproliferative activity against human MCF7 cells assessed as inhibition of cell viability measured after 48 hrs by MTT assay. It counts as functional, cell-based. The following applies: MCF7, 48 h. The method in brief:
(§1)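 MTT cell viability read-out; IC50 obtained by non-linear regression of concentration–response data; values are mean ± SD of three independent experiments.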

The subject of the next data set is HCC1806. The data set is described as follows: Antiproliferative activity against human HCC1806 cells assessed as inhibition of cell viability measured after 48 hrs by MTT assay. The following applies: HCC1806, 48 h. It counts as functional, cell-based. The method in brief: as §1
On the technique in general: Tetrazolium assays rely on reduction of a dye to a coloured formazan, in cell work by metabolically active cells.

Another data set concerns MDA-MB-231. Put plainly: Antiproliferative activity against human MDA-MB-231 cells assessed as inhibition of cell viability measured after 48 hrs by MTT assay. Format: functional, cell-based. The settings on record: MDA-MB-231, 48 h. Summed up:
as §1

Another data set relates to MDA-MB-468. Put plainly: Antiproliferative activity against human MDA-MB-468 cells assessed as inhibition of cell viability measured after 48 hrs by MTT assay. The settings on record: MDA-MB-468, 48 h. It counts as functional, cell-based. Summed up: as §1
The test system of a further data set is HEK-293T. Put plainly: Cytotoxicity against HEK293T cells assessed as cell growth inhibition measured after 48 hrs by MTT assay. Format: functional, cell-based. The settings on record: Homo sapiens. Summed up: as §1
The next data set relates to SK-BR-3. The data set is described as follows: Antiproliferative activity against human SK-BR-3 cells assessed as inhibition of cell viability measured after 48 hrs by MTT assay. It counts as functional, cell-based. The settings on record: SK-BR-3, 48 h. Summed up: as §1
The subject of a further data set is BT-474. The data set is described as follows: Antiproliferative activity against human BT-474 cells assessed as inhibition of cell viability measured after 48 hrs by MTT assay. The following applies: BT-474, 48 h. It counts as functional, cell-based. Summed up: as §1
A short description of data set [3]: Thermal stability of compound in boiling toluene at 120 degreeC assessed as time taken for compound decomposition at 1 mg/ml by HPLC analysis. It counts as physicochemical. The following applies: read-out: T50.

Structures are written as SMILES. Where only a bound is given, the exact number is not on record here.

In general, inhibition refers to how much of the control response was suppressed. Broadly, the IC50 is the concentration needed to halve the response being measured. On to `COc1cc(/C=C/C(=O)/C=C/N2CCN(C)CC2)cc(OC)c1`, for which the inhibition at 20 µM in the data set with MCF7 [1] is greater than 50%. The IC50 in the data set with MCF7 [2] is 14.2 µM; with HCC1806 it was 14.8 µM; in the data set with MDA-MB-231 it was 9.13 µM; in the data set on MDA-MB-468, greater than 20 µM.
Turning to `COC1=C2C[C@@H](C)C[C@H](OC)[C@H](O)[C@@H](C)/C=C(\C)[C@H](OC(N)=O)[C@@H](OC)/C=C\C=C(/C)C(=O)NC(=CC1=O)C2=O` [GELDANAMYCIN], the IC50 was found to be 0.53 µM with HEK-293T; 0.13 µM in the data set on MCF7 [2]; 0.12 µM with HCC1806; 0.15 µM with MDA-MB-231; 0.033 µM with MDA-MB-468; 0.033 µM in the data set with SK-BR-3. Moreover, the IC50 with BT-474 stood at 0.027 µM.
Consider `CO[C@@H]1[C@@H](OC(N)=O)[C@@H](O)[C@H](Oc2ccc3c(O)c(NC(=O)c4ccc(O)c(CC=C(C)C)c4)c(=O)oc3c2C)OC1(C)C` [NOVOBIOCIN], for which the IC50 in the data set on HEK-293T was greater than 100 µM.
Take `COc1cc(/C=C/C(=O)/C=C/N(C)CCN(C)C)cc(OC)c1`: the inhibition at 20 µM in the data set on MCF7 [1] was greater than 50%. Further, the IC50 in the data set on MCF7 [2] is 16.7 µM; in the data set on HCC1806 it was 14.7 µM; in the data set on MDA-MB-231, 12.9 µM; in the data set with MDA-MB-468 it was greater than 20 µM.
For the compound `CC(C)=CCC[C@]1(C)/C=C/[C@@H](OC(=O)C=C(C)C)[C@](C)(O)/C=C/C(=O)/C(CN2CCN(C)CC2)=C\C1`, the half-life at 1 mg/ml in data set [3] is less than 5 min.
On to `CN1CCN(/C=C/C(=O)/C=C/c2cccc3c2OCO3)CC1`, for which, in the data set with MCF7 [1], the inhibition at 20 µM was greater than 50%. Moreover, the IC50 with MCF7 [2] was 12.9 µM; in the data set on HCC1806 it was 13.2 µM; in the data set with MDA-MB-231 it was 8.14 µM; in the data set with MDA-MB-468, greater than 20 µM.

The values above are taken from ChEMBL document CHEMBL5356984 (RSC Med Chem, 2023).
